Source: ChEMBL document CHEMBL2321729, “Identification of acidic heterocycle-substituted 1H-pyrazolo[3,4-b]pyridines as soluble guanylate cyclase stimulators” (Bioorg Med Chem Lett, 2013)
Values after ≈ are worked out from the molar mass of the structure shown.

How the values were obtained:
[1] = Oral bioavailability in Wistar rat at 0.3 mg/kg; assay type: ADME, organism-based; conditions: in vivo
Procedure, shortened: (§1)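 Wistar rats given 0.3 mg/kg as an intravenous bolus and by oral gavage, formulated in EtOH/PEG400/H₂O; mean values. AUC_norm was calculated from the concentration–time curve after the intravenous dose. Clearance was taken as total plasma (or total blood) clearance. Mean residence time, half-life and oral bioavailability were also derived.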

[2] = Total plasma clearance in Wistar rat at 0.3 mg/kg, iv and 0.3 mg/kg, po; assay type: ADME, organism-based; procedure, shortened: as §1
[3] = Half life in Wistar rat at 0.3 mg/kg, iv and 0.3 mg/kg, po; assay type: ADME, organism-based; conditions: in vivo; procedure, shortened: as §1
Rattus norvegicus [4] = test: Dose normalized AUC in Wistar rat at 0.3 mg/kg, iv; assay type: ADME, organism-based; design: dose 0.3 mg/kg, route intravenous; conditions: in vivo; procedure, shortened: as §1
[5] = Pseudo-thermodynamic solubility of the compound at pH 6.5; assay type: physicochemical; conditions: buffer, read-out: Therm_solubility
Procedure, shortened: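 Pseudo-thermodynamic solubility measured at pH 6.5.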

Hepatocyte = test: Stability of the compound in rat liver hepatocytes; assay type: ADME, cell-based
Procedure, shortened: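 Bioavailability (Fmax) predicted from incubation with rat liver hepatocytes.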

[6] = Stimulation of soluble guanylate cyclase activity in pre-contracted rabbit aortic rings assessed as inhibition of vasoconstriction; conditions: Oryctolagus cuniculus
Procedure, shortened: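 Relaxation of rabbit aortic rings that were pre-contracted before exposure. IC50 given as the mean of three experiments.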

[7] = Total blood clearance in Wistar rat at 0.3 mg/kg, iv and 0.3 mg/kg, po; assay type: ADME, organism-based; conditions: whole blood
Procedure, shortened: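 Wistar rats received 0.3 mg/kg by intravenous bolus and by oral gavage, vehicle EtOH/PEG400/H₂O. Total blood clearance was reported as the mean value from these administrations.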

Liver microsomes = test: Stability of the compound in rat liver microsomes; assay type: ADME, Microsome
Procedure, shortened: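 Bioavailability (Fmax) predicted from incubation with rat liver microsomes.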

Rattus norvegicus [8] = test: Antihypertensive activity in po dosed spontaneously hypertensive rat assessed as reduction of blood pressure measured up to 24 hrs; assay type: functional, organism-based
Procedure, shortened: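 Oral gavage at 0 h in spontaneously hypertensive rats; controls given vehicle. Blood pressure expressed as a percentage of initial values (131–142 mmHg). Mean of 6–12 animals.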

[9] = Mean residence time in Wistar rat at 0.3 mg/kg, iv and 0.3 mg/kg, po; assay type: ADME, organism-based; conditions: in vivo; procedure, shortened: as §1

| Structure (SMILES) | bioavailability [1] [%] | clearance [2] [mL/min/kg] | half-life [3] [h] | AUC/dose (Rattus norvegicus [4]) [kg·h/L] | solubility thermodynamic [5] [µg/mL] | Stability (Hepatocyte) [%] | IC50 [6] [nM] | Stability (Liver microsomes) [%] | MRT [9] [h] | clearance [7] [mL/min/kg] | Activity (Rattus norvegicus [8]) |
| --- | --- | --- | --- | --- | --- | --- | --- | --- | --- | --- | --- |
| Fc1ccccc1Cn1nc(-c2nnn[nH]2)c2cccnc21 | 94 | 4.67 | 2.4 | 3.63 | 150 (≈ 508 µM) | 100 | 8600 | – | – | – | – |
| Fc1ccccc1Cn1nc(-c2noc(=S)[nH]2)c2cccnc21 | – | – | – | – | 280 (≈ 855 µM) | 69 | 1100 | – | – | – | – |
| O=c1[nH]nc(-c2nn(Cc3ccccc3F)c3ncccc23)[nH]1 | – | – | – | – | 16 (≈ 51.6 µM) | 59 | 3100 | – | – | – | – |
| Nc1nc(-c2nn(Cc3ccccc3F)c3ncccc23)nc(N)c1N1CCOCC1 | 25 | – | 1.2 | 0.32 | – | 76 | 100 | – | – | 75 | – |
| O=c1[nH]c(-c2nn(Cc3ccccc3F)c3ncccc23)no1 | 75 | – | 1.4 | 2.79 | 320 (≈ 1030 µM) | 98 | 1260 | – | 1.9 | 11.7 | Dose-dependent effect |
| Cn1nc(-c2nn(Cc3ccccc3F)c3ncccc23)[nH]c1=O | – | – | – | – | 4 (≈ 12.3 µM) | 74 | 870 | – | – | – | – |

Further lines, with some results ahead:

| bioavailability [1] [%] | clearance [2] [mL/min/kg] | half-life [3] [h] | AUC/dose (Rattus norvegicus [4]) [kg·h/L] | solubility thermodynamic [5] [µg/mL] | Stability (Hepatocyte) [%] | IC50 [6] [nM] | Stability (Liver microsomes) [%] | MRT [9] [h] | Structure (SMILES) | clearance [7] [mL/min/kg] | Activity (Rattus norvegicus [8]) |
| --- | --- | --- | --- | --- | --- | --- | --- | --- | --- | --- | --- |
| – | – | – | – | – | 69 | 730 | – | – | CCn1nc(-c2nn(Cc3ccccc3F)c3ncccc23)[nH]c1=O | – | – |
| – | – | – | – | 10 (≈ 32.1 µM) | – | 610 | 59 | – | O=c1[nH]nc(-c2nn(Cc3ccccc3F)c3ncccc23)o1 | – | – |
| – | – | – | – | – | 91 | 610 | – | – | O=c1[nH]c(-c2nn(Cc3ccccc3F)c3ncccc23)nn1CC(F)(F)F | – | – |
| – | – | – | – | 11 (≈ 33.6 µM) | 90 | 520 | – | – | O=c1[nH]c(-c2nn(Cc3ccccc3F)c3ncccc23)ns1 | – | – |
